High-throughput results (PubChem BioAssay)
Only some compounds are listed: those with a hit (about 5% of all), similar ones and a draw of the others.
CSC inhib = blocks cancer stem cells; cancer stem cell-like cells viability, luminescence; inhibition, % at 7.5 µM; 300,000 tested, 1.1% active; AID 2717; in the data active means inhibition above about 75%; tested in HMLE shEcad cells
Mdm2-MdmX inh = disrupts the human Mdm2-MdmX interaction. SaOS-2 split-luciferase Mdm2/MdmX complementation, luminescence. inhibition, % at 8 µM. 330,000 tested, 3% active;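 active means inhibition of at least 50% at 8 µM in the primary screen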
T cruzi repl = T. cruzi replication inhibition; AID 1885; T. cruzi beta-gal in NIH3T3, luminescence, 90 h; inhibition, % (test concentration not listed); 300,000 tested, 1.4% active;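 active means mean inhibition across valid replicates above about 55%, limit read from the data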;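 further: signal also drops with host cell toxicity which is not excluded here; higher percent means less beta-gal luminescence so fewer parasites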
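assay system = mouse NIH/3T3 fibroblasts infected with β-gal-expressing T. cruzi Tulahuen C4 | input = 5,000 NIH/3T3 host cells per well | buffer or medium = DMEM plus 2% FBS | timing = 3 h host attachment, then at least 90 h co-culture | measured by = GalScreen luminescence, 60 min | evaluation = luminescence reflecting intracellular parasite burden, expressed as percent inhibition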
Beta cell apopt = beta cell apoptosis inhibition | protection from apoptosis, % (no concentration beside the values) | 300,000 tested, 0.8% active | AID 435005 | INS-1E cytokine-induced death, ATP luminescence, 48 h; percent of positive-control rescue, neutral wells zero;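 active means Every replicate reaches about 75%, or at least half do and their mean reaches it too, limit read from the data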;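 further: higher means more ATP so stronger rescue from cytokine killing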
UPR XBP1 act = activators of adaptive arm of unfolded protein response (XBP1) | CHO-XBP1 luciferase reporter, IRE1-XBP1 UPR activation, luminescence; percent of tunicamycin response, DMSO as zero | activation, % at 20 µM | 330,000 tested, 0.33% active;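 active means versus positive control, 20 µM dose yields 30% or more activation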
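Test system: CHO-XBP1 luciferase reporter cells | Buffer or medium: Serum-containing F12 medium, 10% FBS | Schedule: 6 h compound exposure at 37 °C, 5% CO2 | Detection: Steady-Glo luciferase glow luminescence, 10 min after reagent addition | Read-out basis: Activation, % of tunicamycin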
CHOP UPR activ = activators of apoptotic arm of unfolded protein response (CHOP). CHO-CHOP luciferase reporter, UPR activation, luminescence; percent of tunicamycin response over DMSO baseline. activation, % at 10 µM. 330,000 tested, 0.34% active;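 active means at 10 µM dose, activation of 40% or more, normalized to positive control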
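Evaluation: % reporter activation, DMSO baseline versus tunicamycin full activation; System: CHO-CHOP luciferase reporter cell line; Input: 500 cells/well; Incubation: 6 h compound treatment, 37 °C; Measured by: Steady-Glo luciferase luminescence; Dosing: one dose, 10 µM in 0.5% DMSO; Buffer or medium: F12 medium, 10% FBS; Benchmarks: positive tunicamycin 10 µg/mL, negative DMSO alone.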
Of the large screens only hits and unclear results are named; the others gave an inactive call.

CC(C)CCNC(=O)C(=O)Nc1ccccc1	none
COc1cc2c(cc1NC(=S)NC(=O)c1c(OC)cccc1OC)oc1ccccc12	none
O=C(CSc1ncnc2nc[nH]c12)Nc1nnc(SCc2ccc(Cl)c(Cl)c2)s1	CSC inhib 93
CC(NC(=O)CCNC(=O)N1CCn2c1nc1ccccc12)c1ccccc1 (centres undefined)	none
O=C(O)CN1C(=O)c2ccc(C(=O)c3ccccc3)cc2C1=O	none
S=C1NC(C23CC4CC(CC(C4)C2)C3)=CC(c2ccc3c(c2)OCO3)N1 (centres undefined)	T cruzi repl 69.7
O=C(CC(Sc1ccc(Br)cc1)C(=O)O)c1ccc(F)cc1 (centres undefined)	T cruzi repl 72.6 (no result: CSC inhib, Beta cell apopt)
CCN1c2ccccc2NC2N=C(OC)C(c3ccccc3)C21 (centres undefined)	Beta cell apopt 110.7
O=C(Nc1cccnc1)c1cc(-c2cccc(Br)c2)nc2ccccc12	none
Cc1cccc(N2CCN(C(c3ccncc3)c3nnnn3C(C)(C)C)CC2)c1C (centres undefined)	T cruzi repl 64
CC(=O)Nc1ccc(SC[C@H](C)CN2CC[C@H](C(C)(C)C)CCC2=O)cc1	CSC inhib 102 (no result: T cruzi repl)
O=C1Nc2ccccc2Oc2cc([N+](=O)[O-])ccc21	T cruzi repl 66.8
O=C(Nc1ccccc1)Nc1ccc(-n2ccc(C(F)(F)F)n2)cc1	Beta cell apopt 116
CCCC(c1nnnn1Cc1ccco1)N1CCN(c2cc(Cl)ccc2C)CC1 (centres undefined)	CSC inhib 136.0 (no result: T cruzi repl)
C/C(=N\NC(=O)C(=O)Nc1cccc(Cl)c1C)c1ccncc1	none
Nc1cc(-c2ccc(OC(F)(F)F)cc2)nn1-c1ccc(Cl)c(Cl)c1	CSC inhib 82
O=C(N/N=C\c1ccc(F)cc1)c1ccc(Cn2cc(Br)c([N+](=O)[O-])n2)o1	T cruzi repl 61.4
COc1cc2nc(N(CCCN(C)C)C(=O)c3ccc(S(=O)(=O)N4CCc5ccccc5C4)cc3)sc2cc1OC	T cruzi repl 56.7 (no result: Beta cell apopt)
CC1=NN(c2nc(-c3ccc(C)cc3)cs2)C(=O)C1N=Nc1ccc2ccccc2c1 (centres undefined)	none
COc1ccc([C@H]2/C=C\CN(C(=O)c3ccc(C)cc3)[C@@H](C)C(=O)N2Cc2ccc(F)cc2)cc1	none (no result: CSC inhib)
N#CCCCSc1nnc(CSc2nc3ccccc3s2)n1-c1ccccc1	none
CCC(=O)Nc1ccc(C(=O)CN2C(=O)NC3(CCCCCC3)C2=O)cc1	none (no result: CSC inhib, T cruzi repl)
CCS(=O)(=O)N1CCN(c2ccc(C(=O)NC3C4CC5CC(C4)CC3C5)cc2[N+](=O)[O-])CC1 (centres undefined)	T cruzi repl 68
COCCn1c(Cc2ccccc2)nnc1SC(C)C(=O)NC1CC1 (centres undefined)	none (no result: T cruzi repl)
Cc1cccc(NC(=O)CSc2nnc(CNC(=O)c3ccco3)o2)c1	none
COc1ccc(C2(C)NC(=O)N(CC(=O)Nc3ccc(-c4nc5ccc(C)cc5s4)cc3)C2=O)cc1 (centres undefined)	none
COc1ccc(C)cc1N/C(N)=N/c1nc(C)cc(C)n1	none
CC(C)(C)OC(=O)N1Cc2[nH]c3ccccc3c2C[C@@H]1C(=O)O	none (no result: T cruzi repl)
O=C(N/N=C/c1ccc([N+](=O)[O-])o1)c1ccc(O)cc1	Beta cell apopt 100.3 (no result: Mdm2-MdmX inh, UPR XBP1 act, CHOP UPR activ)
N/C(=N\S(=O)(=O)c1cccs1)c1ccccc1	none
COCCNC(=O)CSc1nc2cc(OC)c(OC)cc2c(=O)n1CCC1=CCCCC1	none (no result: CSC inhib, Mdm2-MdmX inh, Beta cell apopt, UPR XBP1 act, CHOP UPR activ)
Cc1ccc(NC(=O)c2nc[nH]c2C(=O)Nc2ccc(C)cc2)cc1	none
COc1ccc(NC(=O)c2ccc(C(=O)Nc3ccc(OC)cc3OC)cc2)c(OC)c1	none
CCc1ccc2nc(N(CCCN(C)C)C(=O)c3ccc(S(=O)(=O)N4CCCC4)cc3)sc2c1	none
COc1cc2c(cc1NC(=O)CN(C)Cc1cccc(OC)c1OC)oc1ccccc12	CSC inhib 98.9
CCCCn1c(N)c(N(CC(C)C)C(=O)c2ccc(F)c(S(=O)(=O)N3CCOCC3)c2)c(=O)[nH]c1=O	none (no result: CSC inhib)
COC(=O)c1ccc2c(c1O)C(=O)c1ccccc1C2=O	CSC inhib 96
Cc1onc(-c2cccc(Cl)c2Cl)c1C(=O)O/N=C(\N)c1ccc([N+](=O)[O-])o1	T cruzi repl 77.6
CCn1c(C)nc2cc(C(=O)OC(C(F)(F)C(F)F)C(F)(F)C(F)F)ccc21	Beta cell apopt 104
